ARNT-TACC3 inh: disruptors of ARNT/TACC3 protein interaction, primary screen, biochemical, AlphaScreen, single concentration | Transforming acidic coiled-coil-containing protein 3 (Homo sapiens), Q9Y6A5 | AlphaScreen His-ARNT PAS-B/GST-TACC3 binding, luminescence; TACC3 fragment carries E629A point mutation | inhibition, % at 9.99 µM | 390,000 tested, 0.66% active | AID 623870, 2012;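 active = mean inhibition of replicates at least 50% and at least half of replicates each reaching 50%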
CAL PDZ FP-1: CAL PDZ peptide-binding inhibitors, primary screen, biochemical, fluorescence polarization, Cer-tagged CAL PDZ, HTS; 330,000 tested, 0.02% active; purified CAL PDZ, TMR-peptide fluorescence polarization, 1 h; inhibition, % at 20 µM; Golgi-associated PDZ and coiled-coil motif-containing protein (Homo sapiens), Q9HD26;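 active = highest replicate inhibition of at least 40%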
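Material: tagged CAL PDZ protein CerCALP, purified; buffer or medium: sodium phosphate/NaCl buffer pH 7.4 with TCEP, IgG, Thesit; also added: fluorescent TMR peptide probe; schedule: 1 h incubation at room temperature before polarization reading; technique: fluorescence polarization from S- and P-plane intensities, G-factor corrected; control set: unlabelled peptide and DMSO controls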
CAL PDZ FP-2: untagged CAL PDZ binding inhibitors, primary screen, biochemical, fluorescence polarization, HTS | AID 602252, 2012 | 300,000 tested, 0.92% active | purified CAL PDZ, TMR-peptide fluorescence polarization, 1 h | inhibition, % at 24.9 µM | Golgi-associated PDZ and coiled-coil motif-containing protein (Homo sapiens), Q9HD26;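 active = mean inhibition of at least 30% with at least half of replicates also reaching 30%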
AlphaScreen ctr: AlphaScreen signal interference compounds, dose response, artefact control for ARNT-TACC3 interaction inhibitor project, biochemical, luminescence, cherry-pick | shares compounds with ARNT-TACC3 inh | His-ARNT PASB-GST AlphaScreen artifact counter-screen | AC50, µM (titrated, usually from 68 µM) | 1,200 tested, 50% active | AID 651705, 2012;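 active = every separate test run was called active for a drop in luminescence, with AC50 within twice the top valid dose, actives reach about 71 µM in these data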
Hits are given with their value; 0 = inactive; - = no result given; + = active, no number. Sampled rows, rich in hits. Any-hit rate of the full collection: about 1.2%.

SMILES	ARNT-TACC3 inh	CAL PDZ FP-1	CAL PDZ FP-2	AlphaScreen ctr
C[C@H]1CN([C@@H](C)CO)C(=O)Cc2cc(NC(=O)NC3CCCCC3)ccc2O[C@@H]1CN(C)C(=O)Nc1cccc2ccccc12	0	-	-	-
CCOC(=O)C1CCCN(CCC(=O)Nc2cc(OC)ccc2OC)C1 (stereo not given)	0	0	0	-
CCC(C)(C(=O)NC1CCCC1)N(C(=O)CC1NC(=O)NC1=O)c1c(C)n(C)n(-c2ccccc2)c1=O (stereo not given)	0	0	-	-
Cc1[nH]n(-c2ccccc2)c(=O)c1C(c1ccc(O)c([N+](=O)[O-])c1)c1c(C)[nH]n(-c2ccccc2)c1=O	10	0	0	0
O=C(Cc1ccccn1)NCC[C@@H]1CC[C@H](NC(=O)Nc2ccc(F)cc2)[C@H](CO)O1	0	-	-	-
CN1CCc2c(sc3c2C(=O)NC(c2ccccn2)N3)C1 (stereo not given)	+	0	0	68.4µM
O=C(NC1CCc2ccccc2C1)c1cc(-c2ccccc2)on1 (stereo not given)	-	-	-	0
CO[C@H]1CN(C)C(=O)c2cc(NC(=O)C3CCCC3)ccc2OC[C@@H](C)NC[C@@H]1C	0	-	-	-
Cc1ccc(NC2=C/C(=N/S(=O)(=O)c3cccs3)c3ccccc3C2=O)cc1	0	0	0	-
COc1ccc(S(=O)(=O)N(C)C[C@@H]2Oc3c(NS(=O)(=O)c4ccc(Cl)cc4)cccc3C(=O)N([C@@H](C)CO)C[C@@H]2C)cc1	0	-	-	-
O=C1NNC(c2ccccc2)=N/C1=C\c1ccccc1	0	0	0	-
C[C@@H]1CN([C@@H](C)CO)C(=O)c2cc(NC(=O)Nc3ccccc3)ccc2O[C@@H](C)CCCCO[C@@H]1CN(C)S(=O)(=O)c1ccc(F)cc1	0	-	-	-
CCOC(=O)N1CCN(C(=O)CSc2ccc3nnc(-c4ccccn4)n3n2)CC1	42.0	0	0	0
Cc1cccc(NC(=O)c2cc(-c3ccccc3)on2)n1	-	-	-	0
O=C(CN(Cc1ccco1)C(=O)c1cccc(F)c1)Nc1ccccc1C(F)(F)F	-	0	-	-
O=C(COC(=O)c1ccc(O)cc1O)Nc1ccc2ccccc2c1	0	0	0	-
O=C(C[C@@H]1C[C@H]2c3cc(NC(=O)NC4CCCCC4)ccc3O[C@H]2[C@@H](CO)O1)NCc1ccccc1	0	-	-	-
Cc1[nH]n(-c2ccccc2)c(=O)c1/C=N/NC(=O)COc1ccccc1[N+](=O)[O-]	59.0	0	0	0
O=C(C[C@@H]1CC[C@@H]2[C@H](COC[C@@H](O)CN2C(=O)Cc2ccccc2)O1)NC1CCCC1	0	-	-	-
Cc1noc(C)c1S(=O)(=O)Nc1ccc2c(c1)C(=O)N([C@H](C)CO)C[C@@H](C)[C@H](CN(C)C(=O)Nc1ccc(C(F)(F)F)cc1)O2	0	-	-	-
O=C(NC1CCCC1)C1CCN(c2nccs2)CC1	0	0	-	-
C[C@@H]1CN([C@H](C)CO)C(=O)c2cccc(NS(=O)(=O)c3cccs3)c2O[C@H]1CN(C)S(=O)(=O)c1ccc(F)cc1	0	-	-	-
CO[C@@H]1CN(C)C(=O)c2cc(NC(C)=O)ccc2OC[C@H](C)N(C(=O)C2CCOCC2)C[C@H]1C	0	-	-	-
O=C(Cn1cnc([N+](=O)[O-])n1)N/N=C/c1cc(Cl)ccc1O	58.0	0	0	70.4µM
COC(=O)C[C@H]1CC[C@@H]2[C@@H](COc3ccc(NC(=O)Nc4cccc(F)c4)cc3C(=O)N2C)O1	0	-	-	-
SMILES	ARNT-TACC3 inh	CAL PDZ FP-1	CAL PDZ FP-2	AlphaScreen ctr
Cc1[nH]n2c(=O)c3c(nc2c1-c1ccccc1)CCC3	59	0	-	0
COc1cccc(C(=O)Nc2ccc3c(c2)C(=O)N(C)[C@@H]2CC[C@@H](CC(=O)NCC(F)(F)F)O[C@H]2CO3)c1	0	-	-	-
Cn1c(NC(=O)c2cc(-c3ccccc3)on2)nc2ccccc21	-	-	-	0
CCOC(=O)N(C)C[C@@H]1OCc2ccccc2-c2c(n(C)c3ccccc23)C(=O)N([C@@H](C)CO)C[C@H]1C	0	-	-	-
C[C@@H]1CCCCO[C@@H](CN(C)C(=O)Nc2ccccc2)[C@H](C)CN([C@@H](C)CO)C(=O)c2cc(NC(=O)CCCN(C)C)ccc2O1	0	-	-	-
C[C@@H]1CN([C@H](C)CO)C(=O)c2cccc(NC(=O)c3nc4ccccc4s3)c2O[C@H]1CN(C)C(=O)Nc1ccccc1	0	-	-	-
Nc1ccc2nn(-c3ccc(F)cc3)nc2c1	17	0	0	0
COc1ccc(CN(C)C[C@H]2Oc3ccc(NC(=O)Nc4ccccc4)cc3C(=O)N([C@H](C)CO)C[C@@H]2C)cc1	0	-	-	-
c1ccc(CNCCCNCCCCNCCCNCc2ccccc2)cc1	0	0	0	-
COc1ccc(C2=NN(S(=O)(=O)c3ccccc3)C(c3ccccc3)C2)cc1 (stereo not given)	0	0	0	-
COc1ccc(C2C(C#N)=C(N)Oc3n[nH]c(-c4ccccn4)c32)c(OC)c1OC (stereo not given)	60	0	0	0
CCOc1cc(/C=C2\SC(=N)N(c3nccs3)C2=O)ccc1OCCN1CCOCC1	50.6	0	0	69.6µM
O=C(NCC[C@@H]1CC[C@@H](NS(=O)(=O)c2cccc(F)c2)[C@H](CO)O1)C1CCC1	0	-	-	-
CN1c2ccc(-c3cccc(C#N)c3)cc2[C@H]2[C@H](CCN2S(=O)(=O)c2ccc(F)cc2)[C@@H]1CO	0	-	-	-
C[C@H](CO)N1C[C@H](C)[C@@H](CN(C)Cc2ccc(Oc3ccccc3)cc2)Oc2ccc(NC(=O)NC3CCCCC3)cc2C1=O	0	-	-	-
C[C@H]1CCCCO[C@@H](CN(C)S(=O)(=O)c2ccccc2)[C@@H](C)CN([C@@H](C)CO)C(=O)c2cc(NC(=O)Cc3ccccc3)ccc2O1	0	-	-	-
COCCOC(=O)N1C(=O)[C@@]2(c3ccccc31)[C@H](c1ccccc1OCCO)N1[C@H](c3ccccc3)[C@H](c3ccccc3)OC(=O)[C@H]1[C@@H]2C(=O)N1CCCCCCC1	0	-	-	-
CC(O)CNCCCOc1cccc(C(F)(F)F)c1 (stereo not given)	0	0	0	-

Source: PubChem BioAssay
